The source made the active and inactive calls. The calls are words filed in the database; no cut-off is given here.
Key:
K562 = test: Growth inhibition of human K562 cells incubated for 4 days by WST-1 assay; type: functional; details: K562, 96 h
How it was run: (§1)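 Cells were kept at 37 °C under 5% CO2 and plated on day 0 at 500–5000 cells/well. On day 1 they received ten concentrations from 0.0025 to 50 µM (final), in triplicate. On day 4 WST-1 was added, followed by 30 min–4 h incubation and absorbance at 450 nm. GI50 is the concentration killing 50% of cells.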

[1] = Growth inhibition of human HCT116 cells incubated for 4 days by WST-1 assay; type: functional; details: HCT-116, 96 h; how it was run: as §1
MDA-MB-231 = test: Growth inhibition of human MDA-MB-231 cells incubated for 4 days by WST-1 assay; type: functional; details: MDA-MB-231, 96 h; how it was run: as §1
Ovis aries [2] = species: Ovis aries; test: Inhibition of sheep brain tubulin polymerization by UV spectrophotometric analysis; details: concentration not given here
How it was run: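 Tubulin purified from sheep brain by two assembly/disassembly cycles, about 2–3 mg/mL in 0.1 M MES, 0.5 mM MgCl2, 1 mM EGTA, 1 mM GTP, pH 6.6. Compound in DMSO added at 0 °C, then moved to a 37 °C thermostated cell. Assembly followed by turbidity at 350 nm for a few min.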

HT-29 = test: Growth inhibition of human HT-29 cells incubated for 4 days by WST-1 assay; type: functional; details: HT-29, 96 h; how it was run: as §1
A549 = test: Growth inhibition of human A549 cells incubated for 4 days by WST-1 assay; type: functional; details: A549, 96 h; how it was run: as §1
MCF7 = test: Growth inhibition of human MCF7 cells incubated for 4 days by WST-1 assay; type: functional; details: MCF7, 96 h; how it was run: as §1
HepG2 = test: Growth inhibition of human HepG2 cells incubated for 4 days by WST-1 assay; type: functional; details: HepG2, 96 h; how it was run: as §1
NCI-H460 = test: Growth inhibition of human NCI-H460 cells incubated for 4 days by WST-1 assay; type: functional; details: NCI-H460, 96 h; how it was run: as §1
[3] = Growth inhibition of human PK59 cells incubated for 4 days by WST-1 assay; type: functional; details: PK-59, 96 h; how it was run: as §1
[4] = Growth inhibition of human MIAPaCa2 cells incubated for 4 days by WST-1 assay; type: functional; details: MIA PaCa-2, 96 h; how it was run: as §1
Ovis aries [5] = species: Ovis aries; test: Induction of sheep brain microtubule disassembly by UV spectrophotometric analysis
How it was run: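 Sheep brain tubulin, purified by two assembly/disassembly cycles and held in MES buffer with GTP at pH 6.6, was polymerized at 37 °C for 10 min. Compound was then added to the MTs at 0 °C and depolymerization was followed over the next few minutes by turbidity at 350 nm.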

KB = test: Growth inhibition of human KB cells at 10 uM after 72 hrs by MTS assay; type: functional; details: read-out: GI
How it was run: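 KB cells were grown in DMEM with 25 mM glucose and 10% FCS at 37 °C, 5% CO2, and seeded at 500 cells/well. 24 h later, compound in DMSO (1% final) was added at 10 µM or 1 µM for 72 h; controls received DMSO alone. Runs were in duplicate. Viable cells were read with MTS at 490 nm.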

Question: With N#C/C(=C\c1cccnc1)c1c[nH]c2ccccc12 as the molecule, how does the GI50 (K562) read?
Answer: 21.6 µM

Question: What about the GI50 [1] of the same molecule?
Answer: > 50 µM

Question: And the GI50 (MDA-MB-231)?
Answer: > 50 µM

Question: What about the inhibition (Ovis aries [2]) of the same molecule?
Answer: 11%

Question: What about the GI50 (HT-29) of the same molecule?
Answer: > 50 µM

Question: And the IC25 (HT-29)?
Answer: 7.5 µM

Question: And the GI50 (A549)?
Answer: > 50 µM

Question: What about the GI50 (MCF7) of the same molecule?
Answer: > 50 µM

Question: What about the IC25 (MCF7) of the same molecule?
Answer: 28.6 µM

Question: And the GI50 (HepG2)?
Answer: > 50 µM

Question: What about the GI50 (NCI-H460) of the same molecule?
Answer: > 50 µM

Question: What about the IC25 (NCI-H460) of the same molecule?
Answer: 18.5 µM

Question: What about the GI50 [3] of the same molecule?
Answer: > 50 µM

Question: What about the GI50 [4] of the same molecule?
Answer: > 50 µM

Question: What about the Activity (Ovis aries [5]) of the same molecule?
Answer: inactive

Question: And the inhibition of growth at 10 µM (KB)?
Answer: 27%
